# Assay outcomes from PubChem.
# T cruzi growth-1 = inhibitors of T. cruzi proliferation. T. cruzi beta-gal in NIH3T3, GalScreen luminescence, 90 h. inhibition, % at 8.34 µM. actives 5.9% (n = 77,000). AID 624255;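 active = mean inhibition above about 93%, with at least 55% of replicates each passing it, limit read from the data, passing the limit was not always enough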
# IDH1 mut inh = blocks human IDH1 R132H reductase activity; O75874; diaphorase/resazurin fluorescence, 60 min; inhibition, % at 10 µM; actives 0.18% (n = 70,000); AID 624101; in the data active = inhibition above about 34%
# GASC1 inh = blocks human GASC-1 (KDM4C) demethylase activity; GST-KDM4C 2-372, H3K9me3 peptide, LANCE TR-FRET; Q9H3R0; actives 0.15% (n = 96,000); AID 720574; inhibition, % at 12.5 µM;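 active = mean replicate inhibition above about 25%, with at least 55% of replicates also reaching it, limit read from the data, passing the limit was not always enough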
# Target sequence (Q9H3R0 2-372 limits assumed): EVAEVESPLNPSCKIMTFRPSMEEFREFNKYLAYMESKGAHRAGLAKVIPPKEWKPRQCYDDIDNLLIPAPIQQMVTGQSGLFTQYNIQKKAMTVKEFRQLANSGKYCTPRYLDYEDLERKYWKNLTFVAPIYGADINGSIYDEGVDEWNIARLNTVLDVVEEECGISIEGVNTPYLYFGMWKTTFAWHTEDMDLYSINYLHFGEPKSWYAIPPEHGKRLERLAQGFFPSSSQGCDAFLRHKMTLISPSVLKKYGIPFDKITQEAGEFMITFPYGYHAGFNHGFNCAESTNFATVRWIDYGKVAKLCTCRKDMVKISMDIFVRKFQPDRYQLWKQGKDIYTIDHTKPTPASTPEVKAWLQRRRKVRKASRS
#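 Material: GST-tagged GASC-1 (JMJD2C) catalytic fragment, aa 2-372 / Quantity: enzyme final amount 10 nM / Medium: HEPES buffer, pH 7.5, plus ascorbate / Doses: one test concentration per compound / Incubation: 30 min reaction, 60 min detection, RT / Measured by: LANCE TR-FRET / Read-out: inhibition from TR-FRET ratio decrease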
# T cruzi growth-2 = inhibitors of T. cruzi proliferation | T. cruzi beta-gal in NIH3T3, GalScreen luminescence, 90 h | inhibition, % at 8.35 µM | actives 72% (n = 5,600) | shares compounds with T cruzi growth-1;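 active = mean replicate inhibition above about 95% and at least 55% of replicates individually reaching it, limit read from the data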
# T cruzi growth-3 = blocks T. cruzi growth in NIH3T3 host cells; shares compounds with T cruzi growth-1; T. cruzi beta-gal in NIH3T3, GalScreen luminescence, 90 h; inhibition, % at 2.09 µM; actives 21% (n = 5,600);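 active = mean inhibition above about 95%, with at least 55% of replicates also reaching it, limit read from the data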
# NIH3T3 tox = cytotoxicity in mouse NIH/3T3 fibroblasts; cytotoxicity (signal decrease), % at 8.35 µM; shares compounds with T cruzi growth-1; NIH/3T3 viability, CellTiter-Glo ATP luminescence, 90 h; AID 651742; actives 14% (n = 5,600);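 active = mean signal decrease across replicates above about 35% based on untreated-well scatter, with enough replicates individually passing, limit read from the data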
# NIH3T3 tox 2 = kills mouse NIH/3T3 fibroblasts | shares compounds with T cruzi growth-1 | NIH/3T3 viability, CellTiter-Glo ATP luminescence, 90 h | inhibition, % at 24.9 µM | actives 56% (n = 5,600) | AID 651744;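 active = mean loss of cell viability signal at or above a set limit, and enough replicates individually reaching it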
# Hits are given with their value; i = inactive; ? = inconclusive; nt = no result given. The entries come from a sample that favours hits as a whole.
SMILES,T cruzi growth-1,IDH1 mut inh,GASC1 inh,T cruzi growth-2,T cruzi growth-3,NIH3T3 tox,NIH3T3 tox 2
COc1ccc(NC(=O)N2CCCCN3[C@H](CO)[C@@H](c4ccc(C5=CCCC5)cc4)[C@H]3C2)cc1,i,nt,nt,nt,nt,nt,nt
CN1C(=O)c2cc(NS(=O)(=O)c3ccc(F)cc3)ccc2OC[C@H]2O[C@H](CC(=O)O)CC[C@H]21,97.4,nt,i,?,i,i,i
O=C(C[C@H]1CC[C@H]2[C@@H](COC[C@@H](O)CN2S(=O)(=O)c2ccc(Cl)cc2)O1)NCc1ccc(Cl)c(Cl)c1,103.7,nt,i,100.1,i,i,55.5
Cn1ncc2c(NN3C(=O)CCC3=O)ncnc21,nt,i,nt,nt,nt,nt,nt
C[C@@H]1CN([C@@H](C)CO)C(=O)c2cc(NC(=O)Nc3cccc4ccccc34)ccc2O[C@@H]1CN(C)Cc1ccc(Oc2ccccc2)cc1,123.6,i,i,98.7,104.6,i,27.3
Cc1ccc(OCC(=O)Nc2ccc3oc(-c4ccccc4C)nc3c2)c(C)c1,nt,i,nt,nt,nt,nt,nt
C[C@H](CO)N1C[C@H](C)[C@@H](CN(C)C(=O)c2cccc(F)c2)Oc2cc(C#CC3CCCC3)ccc2S1(=O)=O,122,i,i,102,113,i,105
O=C(Nc1ccc(Cl)cc1)N1C[C@@H]2[C@H](c3ccccc31)[C@H](CO)N2CC1CCCCC1,118,nt,i,111,i,i,103
N#Cc1ccc(NC(=O)CCC(=O)O)cc1,nt,i,nt,nt,nt,nt,nt
Cc1ccc(C(=O)Nc2ccccc2C(=O)NCc2ccco2)cc1[N+](=O)[O-],nt,i,nt,nt,nt,nt,nt
C[C@@H]1CN([C@H](C)CO)C(=O)c2cccc(NC(=O)Nc3ccccc3)c2O[C@H]1CN(C)Cc1ccc(C(F)(F)F)cc1,i,i,i,nt,nt,nt,nt
O=C(COc1ccc(I)cc1)Nc1cccc(-c2nnc(-c3ccco3)o2)c1,nt,i,nt,nt,nt,nt,nt
O=C(CSc1nc2sc3c(c2c(=O)n1Cc1ccco1)CCC3)c1ccccc1,nt,i,nt,nt,nt,nt,nt
C[C@@H]1CN([C@@H](C)CO)C(=O)c2cc(NC(=O)c3ccccc3)ccc2O[C@@H](C)CCCCO[C@H]1CN(C)C(=O)Nc1cccc2ccccc12,i,i,i,nt,nt,nt,nt
CCCN1[C@H](C(=O)N[C@@H](C)c2ccccc2)[C@@H](CO)[C@@H]2Cn3c(ccc(-c4ccccc4)c3=O)[C@@H]21,?,nt,i,104,i,i,52
CC(C)(O)C1Oc2cc3occ(-c4ccc(O)cc4)c(=O)c3c(O)c2C1O (stereo not given),nt,i,nt,nt,nt,nt,nt
CN1c2ccc(-c3ccccc3F)cc2[C@H]2[C@H](CCN2C(=O)Nc2ccc(F)cc2)[C@H]1CO,?,nt,i,111.1,i,i,45.4
O=C(C[C@H]1C[C@H]2c3cc(NS(=O)(=O)c4ccc(F)cc4)ccc3O[C@H]2[C@@H](CO)O1)N1CCc2ccccc2C1,i,i,i,nt,nt,nt,nt
C[C@@H]1CN([C@@H](C)CO)S(=O)(=O)c2ccc(C#CCN(C)C)cc2O[C@@H]1CN(C)Cc1cccnc1,?,i,i,99.4,i,i,47.9
O=C(CSc1n[nH]c(-c2ccc(Cl)cc2)n1)Nc1ccccc1Cl,nt,i,nt,nt,nt,nt,nt
COc1ccc(S(=O)(=O)N(C)C[C@H]2OCCCC[C@H](C)Oc3ccc(N(C)C)cc3C(=O)N([C@H](C)CO)C[C@H]2C)cc1,i,nt,i,nt,nt,nt,nt
COc1ccc(-c2nnc(SCC(N)=O)n2-c2cccc(C(F)(F)F)c2)cc1OC,nt,i,nt,nt,nt,nt,nt
C[C@@H]1CN([C@@H](C)CO)S(=O)(=O)c2ccc(Br)cc2O[C@H]1CN(C)Cc1cccnc1,nt,?,i,nt,nt,nt,nt
COC(=O)c1sc(NC(=S)Nc2ccc(Cl)cn2)c(C(=O)OC)c1C,nt,i,nt,nt,nt,nt,nt
CNC[C@H]1Oc2ccc(NS(=O)(=O)c3cn(C)cn3)cc2CC(=O)N([C@H](C)CO)C[C@@H]1C,i,i,i,nt,nt,nt,nt
Cc1cccc(-c2ccc([C@H]3[C@@H](CO)N4CCCCN(C(=O)c5cccnc5)C[C@H]34)cc2)c1,114,nt,i,96,i,i,?
O=C(Nc1ccc(-c2ccccc2)cc1)[C@H]1[C@H](CO)[C@H]2Cn3c(cccc3=O)[C@H]2N1CC1CCOCC1,i,nt,i,nt,nt,nt,nt
N#C[C@@H]1[C@@H](c2ccc(C#Cc3ccccc3F)cc2)[C@H](CO)N1C(=O)c1cccnc1,i,nt,i,nt,nt,nt,nt
